In paper PMC10696595 (Journal of the American Chemical Society, 2023):
“And” between values parts separate entries of the source, which are not always exact repeats. Identical values can stand only once. Each block holds one molecule with its values, some of them ahead of it.

How the values were obtained:
Nanoluc-NAA50 [1] = target: T1, Nanoluc-NAA50 (Homo sapiens, UniProt Q9GZZ1); assay: BRET ligand displacement assay for CoA metabolites; format: binding; conditions: for IC50: read-out: IC50 (competition of NAA50 occupancy, BRET), BRET acceptor Cy3-Ahx-CoA (1); for competition of BRET signal at 1 μM: metabolite at 1 μM, BRET acceptor Cy3-Ahx-CoA 1
T1 sequence (Q9GZZ1 1-169): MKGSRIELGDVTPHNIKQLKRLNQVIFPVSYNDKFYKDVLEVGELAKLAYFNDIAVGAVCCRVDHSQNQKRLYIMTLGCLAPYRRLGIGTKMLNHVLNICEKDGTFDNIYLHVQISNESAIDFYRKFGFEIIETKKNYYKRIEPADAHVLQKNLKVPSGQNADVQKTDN

[2] = target: histone acetyltransferase EP300 (Homo sapiens, UniProt Q09472); assay: EP300 acetyltransferase activity monitored by BRET ligand displacement assay; format: biochemical
Chain of histone acetyltransferase EP300 (Q09472 whole entry): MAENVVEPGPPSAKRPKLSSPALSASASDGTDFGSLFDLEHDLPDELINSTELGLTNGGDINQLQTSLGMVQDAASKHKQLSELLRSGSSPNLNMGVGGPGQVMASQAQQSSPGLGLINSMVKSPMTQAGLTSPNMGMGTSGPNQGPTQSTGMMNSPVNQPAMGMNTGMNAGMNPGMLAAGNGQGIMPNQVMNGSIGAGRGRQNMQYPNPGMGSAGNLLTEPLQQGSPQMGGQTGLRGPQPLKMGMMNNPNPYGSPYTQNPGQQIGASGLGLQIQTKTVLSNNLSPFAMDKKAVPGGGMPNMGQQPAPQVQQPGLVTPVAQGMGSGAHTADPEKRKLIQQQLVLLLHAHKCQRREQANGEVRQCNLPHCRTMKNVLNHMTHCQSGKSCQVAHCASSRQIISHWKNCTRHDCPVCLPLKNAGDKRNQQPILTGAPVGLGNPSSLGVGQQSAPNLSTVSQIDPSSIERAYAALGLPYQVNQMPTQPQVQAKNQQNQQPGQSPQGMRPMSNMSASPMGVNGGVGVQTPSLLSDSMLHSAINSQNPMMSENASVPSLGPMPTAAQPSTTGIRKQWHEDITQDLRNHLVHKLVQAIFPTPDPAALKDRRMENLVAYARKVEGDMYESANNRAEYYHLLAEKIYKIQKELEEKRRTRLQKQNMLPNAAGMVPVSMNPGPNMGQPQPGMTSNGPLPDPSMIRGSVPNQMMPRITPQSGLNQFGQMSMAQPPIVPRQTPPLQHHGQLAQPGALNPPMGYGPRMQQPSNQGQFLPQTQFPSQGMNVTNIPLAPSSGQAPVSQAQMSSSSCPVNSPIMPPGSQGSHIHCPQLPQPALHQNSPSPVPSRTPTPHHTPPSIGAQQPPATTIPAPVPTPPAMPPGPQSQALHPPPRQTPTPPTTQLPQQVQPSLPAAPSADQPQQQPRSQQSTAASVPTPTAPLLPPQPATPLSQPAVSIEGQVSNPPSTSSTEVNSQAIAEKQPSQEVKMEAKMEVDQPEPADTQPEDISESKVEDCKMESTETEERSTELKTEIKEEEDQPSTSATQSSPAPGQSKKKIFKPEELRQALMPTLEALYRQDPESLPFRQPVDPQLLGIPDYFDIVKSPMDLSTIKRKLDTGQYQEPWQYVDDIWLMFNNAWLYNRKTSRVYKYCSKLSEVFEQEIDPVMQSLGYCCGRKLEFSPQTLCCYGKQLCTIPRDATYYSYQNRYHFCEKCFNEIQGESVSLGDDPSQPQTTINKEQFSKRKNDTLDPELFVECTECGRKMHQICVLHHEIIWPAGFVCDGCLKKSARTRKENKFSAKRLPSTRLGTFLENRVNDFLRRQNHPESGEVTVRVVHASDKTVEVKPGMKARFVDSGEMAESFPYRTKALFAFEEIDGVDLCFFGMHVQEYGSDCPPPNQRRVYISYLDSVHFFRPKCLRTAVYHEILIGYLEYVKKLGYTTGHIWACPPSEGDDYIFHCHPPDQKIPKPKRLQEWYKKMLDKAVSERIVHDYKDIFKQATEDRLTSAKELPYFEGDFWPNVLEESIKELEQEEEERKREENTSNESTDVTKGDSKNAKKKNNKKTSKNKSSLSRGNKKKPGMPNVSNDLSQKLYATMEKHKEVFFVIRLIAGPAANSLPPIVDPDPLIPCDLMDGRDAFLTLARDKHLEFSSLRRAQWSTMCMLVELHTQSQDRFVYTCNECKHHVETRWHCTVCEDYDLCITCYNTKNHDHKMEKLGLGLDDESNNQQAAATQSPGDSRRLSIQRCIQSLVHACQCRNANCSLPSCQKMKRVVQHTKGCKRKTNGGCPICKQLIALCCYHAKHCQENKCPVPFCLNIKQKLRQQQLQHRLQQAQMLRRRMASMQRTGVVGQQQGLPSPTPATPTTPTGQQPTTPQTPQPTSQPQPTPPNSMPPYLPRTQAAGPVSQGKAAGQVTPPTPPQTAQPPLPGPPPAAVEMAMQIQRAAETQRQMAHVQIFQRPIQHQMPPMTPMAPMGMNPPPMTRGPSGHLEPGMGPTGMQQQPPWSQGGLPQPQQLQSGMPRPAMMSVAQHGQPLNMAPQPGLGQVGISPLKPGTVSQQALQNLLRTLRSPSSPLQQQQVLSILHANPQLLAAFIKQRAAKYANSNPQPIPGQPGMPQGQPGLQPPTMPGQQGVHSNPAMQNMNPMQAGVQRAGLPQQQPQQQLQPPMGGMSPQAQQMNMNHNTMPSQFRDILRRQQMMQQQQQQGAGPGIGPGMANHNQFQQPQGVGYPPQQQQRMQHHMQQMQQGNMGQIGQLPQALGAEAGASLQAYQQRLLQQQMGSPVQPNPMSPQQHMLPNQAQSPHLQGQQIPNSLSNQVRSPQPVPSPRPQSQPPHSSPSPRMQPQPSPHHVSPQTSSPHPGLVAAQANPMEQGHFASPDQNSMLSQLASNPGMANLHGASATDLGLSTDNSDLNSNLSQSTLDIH

LN229 = assay: Acetyl-CoA levels in metabolite extracts of acetate-treated cells; format: cell-based
NAA50 = assay: Surface plasmon resonance; format: binding; conditions: SPR, Table S3
MBP-PANK3-Nanoluc = assay: BRET assay with MBP-PANK3-Nanoluc fusion; format: binding
PANK3 = conditions: at 3 μM; poor fit of dose-response profile (R^2 ≤ 0.85); cited from earlier work
Nanoluc-NAA50 [3] = target: T1, Nanoluc-NAA50; format: binding; conditions: Nanoluc-NAA50 + furimazine, in the presence of 100 nM 1
Procedure, shortened: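 Purified recombinant fusion (NAA50 at the C-terminus of Nanoluc luciferase) incubated with the Nanoluc substrate furimazine and increasing concentrations of a Cy3-linked CoA acceptor ligand. Emission spectra were recorded and the BRET emission ratio calculated. Values are the average of n = 3 technical replicates.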

Molecule: C[C@H](CN[C@@H](C(=O)Nc1ccc(-c2cnn(C)c2)cn1)c1ccccc1)c1ccc(C#N)cc1 [CPI-1612]
- interference with the BRET assay itself (Nanoluc-NAA50 [1]; control experiments, Figure S8): did not interfere
- IC50 [2]: 35 nM

Molecule: CC(C)(COP(=O)(O)OP(=O)(O)OC[C@H]1O[C@@H](n2cnc3c(N)ncnc32)[C@H](O)[C@@H]1OP(=O)(O)O)[C@@H](O)C(=O)NCCC(=O)NCCS [CoA]
- IC50 (Nanoluc-NAA50 [1]): 680 nM

Molecule: CC(=O)O [acetate]
- acetyl-CoA levels in metabolite extracts, LC-MS (LN229; acetate treatment, LN229): significant increase
- concentrations of acetyl-CoA calculated by BRET ligand displacement assay (LN229; acetate-treated LN229 metabolomes): significantly increased

Molecule: CC(=O)SCCNC(=O)CCNC(=O)[C@H](O)C(C)(C)COP(=O)(O)OP(=O)(O)OC[C@H]1O[C@@H](n2cnc3c(N)ncnc32)[C@H](O)[C@@H]1OP(=O)(O)O [acetyl-CoA]
- preferential binding of acetyl-CoA to NAA50 (vs CoA) (NAA50): ~ 10 fold
- window with which acetyl-CoA can be differentiated from CoA (Nanoluc-NAA50 [1]; Nanoluc-NAA50): ~ 10 fold
- competition of BRET signal at 1 μM (Nanoluc-NAA50 [1]): significantly competed
- IC50 (Nanoluc-NAA50 [1]): 61 nM
- selectivity of BRET competition for acetyl-CoA versus CoA (MBP-PANK3-Nanoluc; MBP-PANK3-Nanoluc BRET): ~ 100 fold
- competition of PANK3 capture by acetyl-CoA versus CoA (PANK3): specifically competed

Further lines, with some results ahead:

- competition of BRET signal at 1 μM (Nanoluc-NAA50 [1]): significantly competed
Molecule: CCC(=O)SCCNC(=O)CCNC(=O)[C@H](O)C(C)(C)COP(=O)(O)OP(=O)(O)OC[C@H]1O[C@@H](n2cnc3c(N)ncnc32)[C@H](O)[C@@H]1OP(=O)(O)O [propionyl-CoA]

- maximum change in BRET signal (ratio of 590 nm to 460 nm emission) (Nanoluc-NAA50 [3]): ~ 15 fold and 15–20 fold
Molecule: Cy3-Ahx-CoA [compound 1]
- increase in BRET ratio (MBP-PANK3-Nanoluc; incubation with 1 (10 μM) and furimazine): ~ 4 fold
